# Test results taken from ChEMBL document CHEMBL1125909, “Synthesis of chiral and achiral pyranenamine derivatives. Potent agents with topical ocular antiallergic activity” (J Med Chem, 1991).
# Columns and labels:
# [1] = Compound was evaluated for pyranenamine lipophilicity; assay type: physicochemical; conditions: octanol/water
# [2] = tested on: Rattus norvegicus; test: Compound was evaluated for the type-I hypersensitivity in rat POA model after intravenous administration.; assay type: functional; conditions: read-out: ID50 (the source's name)
# How it was run: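 Modified Iso method. Rats of 150–200 g were sensitized with three conjunctival injections per eye (bulbar, palpebral, lower) of 50 μL of 1:4-diluted rat IgE anti-ovalbumin antiserum. 24 h later, drug was given IV just before IV challenge with ovalbumin (25 mg/kg) plus Evans blue (12.5 mg/kg in saline). Eyelids and eyeballs were taken at 30 min, extracted in acetone/0.5% sodium sulfate, and read at 620 nm. Result expressed as ID50 (mg/kg).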
# [3] = tested on: Rattus norvegicus; test: Compound was evaluated for the type-I hypersensitivity in rat POA model at a concentration of 1% administered topically.; assay type: functional
# How it was run: (§1)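 Modified Iso passive ocular anaphylaxis in 150–200 g rats. Each eye was sensitized by three conjunctival injections of 50 μL of 1:4-diluted rat IgE anti-ovalbumin antiserum. At 24 h, 10 μL of drug solution was instilled topically 15 min before, just prior to, and 15 min after IV ovalbumin (25 mg/kg) with Evans blue (12.5 mg/kg). At 30 min, eye tissue dye was extracted in acetone/0.5% Na2SO4 and read at 620 nm. Result expressed as % inhibition.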
# [4] = tested on: Rattus norvegicus; test: Compound was evaluated for the type-I hypersensitivity in rat POA model at a concentration of 5% administered topically.; assay type: functional; how it was run: as §1
# [5] = tested on: Rattus norvegicus; test: Compound was evaluated for the type-I hypersensitivity in rat POA model at a concentration of 3% administered topically.; assay type: functional; how it was run: as §1
# [6] = tested on: Rattus norvegicus; test: Compound was evaluated for the type-I hypersensitivity in rat POA model at a concentration of 10% administered topically.; assay type: functional; how it was run: as §1
# [7] = tested on: Rattus norvegicus; test: Compound was evaluated for the type-I hypersensitivity in rat POA model at a concentration of 4% administered topically.; assay type: functional
# How it was run: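 Modified Iso method. Rats (150–200 g) sensitized with three 50 µL injections per eye (bulbar conjunctiva, palpebral, lower conjunctiva) of 1:4-diluted rat IgE anti-ovalbumin antisera. After 24 h, iv challenge with ovalbumin 25 mg/kg plus Evans blue 12.5 mg/kg. Drug (10 µL) instilled 15 min before, just before and 15 min after challenge. Killed at 30 min; eyelids and eyeballs extracted in acetone/0.5% sodium sulfate; read at 620 nm; % inhibition.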
smiles,measurement,setting,value
CC(=O)C1=C(O)C(=C(C)Nc2cc(NC(=O)[C@H](O)CO)cc(NC(=O)[C@H](O)CO)c2)C(=O)OC1=O,logP,[1],-2.44
same,ED50,[2],300 mg/kg
CC(=O)c1c(O)c(/C(C)=N/c2cc(NC(=O)C(CO)CO)cc(NC(=O)C(CO)CO)c2)c(O)oc1=O,Inhibition,[3],12%
same,Inhibition,[4],41%
same,logP,[1],-2.43
same,Inhibition,[5],31%
same,ED50,[2],30 mg/kg
CC(=O)c1c(O)c(/C(C)=N/c2cc(NC(=O)C(O)CO)cc(NC(=O)C(O)CO)c2)c(O)oc1=O (stereo not given),Inhibition,[3],16%
same,logP,[1],-2.44
same,Inhibition,[5],25%
same,ED50,[2],60 mg/kg
CC(=O)c1c(O)c(/C(C)=N/c2cc(NC(=O)CO)cc(NC(=O)CO)c2)c(O)oc1=O,logP,[1],-0.32
same,Inhibition,[5],15%
same,ED50,[2],30 mg/kg
CC(=O)C1=C(O)C(=C(C)Nc2cc(NC(=O)[C@@H](O)CO)cc(NC(=O)[C@@H](O)CO)c2)C(=O)OC1=O,Inhibition,[4],63%
same,logP,[1],-2.44
same,Inhibition,[5],40%
same,Inhibition,[6],79%
same,ED50,[2],30 mg/kg
O=C([O-])c1cc(=O)c2c(OCC(O)COc3cccc4oc(C(=O)[O-])cc(=O)c34)cccc2o1.[Na+].[Na+] [CROMOLYN SODIUM],Inhibition,[7],0%
